Source: PubChem BioAssay AID638 (SRMLSC, 2007)
Screen size: about 1,300 compounds; about 65 (5%) were called active. Not all results are given here. Potency and affinity values are given separately. Values without a mark were called inactive.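 The calls were made as follows: active = growth inhibition reaching a set limit at one or more tested doses; inactive = the rest.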

Test: growth inhibition of wild-type E. coli, dose response, BW25113 wild type, OD615 (AID 638)
Details: at 100 µM (top of the series) unless noted
Summary of the method: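 Assay system: E. coli BW25113 wild type; buffer or medium: Kanamycin-supplemented LB broth; signal: optical density (absorbance) at 615 nm; controls: chloramphenicol 30 µM control; doses: compound concentration series; times: bacterial exposure to compound 20 h at 37 °C; evaluation: IC50 from 4-parameter logistic, bounds fixed 0–100%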

Row | Compound | growth inhibition
1 | CCOC(=O)c1cn(CC)c2cc(N3CCCCC3)c(F)cc2c1=O | -6.06%
2 | CCOc1ccccc1N1CCN(Cc2ccc(Br)s2)CC1 | -0.45%
3 | O=c1c2ccccc2nc(SCc2cn3ccsc3n2)n1-c1ccccc1F | -8.01%
4 | COc1ccc(-c2nnc(SCc3cc(C)cc(C)c3)o2)cc1 | -1.05%
5 | C=C(C)COc1ccc(-c2n[nH]c(C)c2-c2ccccc2)c(O)c1 | 20.5% (active)
6 | O=C(Nc1nnc(-c2ccc(Cl)cc2)o1)c1ccccc1Br | 5.98% [at 50 µM]
7 | CCCCCSc1nnc(-c2cc(Br)ccc2N)c(=O)[nH]1 | -4.38%
8 | CCOC(=O)N1CCN(C(=O)COc2ccc(S(=O)(=O)Nc3ccc(OCC)cc3)cc2)CC1 | 3.01%
9 | C=C(C)Cn1c(N2CCC(Cc3ccccc3)CC2)nc2c1c(=O)[nH]c(=O)n2C | -2.32%
10 | O=C(Nc1ccc2c(c1)CCC2)C1COc2ccccc2O1 (stereo not drawn) | 7.62%
11 | O=S(=O)(Nc1nc2ccccc2nc1N1CCN(c2ccccn2)CC1)c1ccc(Cl)cc1 | -0.89%
12 | Brc1cc(Br)c2ncnc(N3CCCCC3)c2c1 | 7.11%
13 | Cc1cc2n(n1)C(c1ccc3c(c1)OCO3)Nc1c(C)cccc1-2 (stereo not drawn) | -5.6%
14 | O=C(CN1CCN(S(=O)(=O)c2ccc(F)cc2)CC1)Nc1ccc(Cl)c(C(F)(F)F)c1 | 1.58%
15 | Cc1ccc(Cn2ccc(NC(=O)c3cc(CC(C)C)on3)n2)cc1 | 0.62%
16 | COCc1cc(C)nc2sc3c(=O)oc(C)nc3c12 | 10.4%
17 | CC(C)(C)N1C(=O)Cc2c1nc(N)c1c(N)nc(N3CCCCC3CO)c(C#N)c21 (stereo not drawn) | -2.72%
18 | O=C(Cn1c2c(c(-c3ccccc3)cc1=O)CCCC2)N1CCCCCC1 | 3.36%
19 | COc1ccccc1OCC(=O)N(Cc1nc(-c2ccccc2)no1)C1CCCCC1 | -2.24%
20 | Cc1cc(N2CCCCC2)nc(SCc2ccc(C#N)cc2)n1 | -5.55%

Row | Compound | growth inhibition
21 | O=C(c1cccc(COc2ccc(Cl)cc2Cl)c1)N1CCN(c2ccccn2)CC1 | -14.7%
22 | CCOC(=O)c1ccccc1NC(=O)C(C)Oc1ccccc1 (stereo not drawn) | -0.25%
23 | Cn1c(=O)c(C(=S)NC(=O)C2CC2)c(N)n(Cc2ccccc2)c1=O | -3.57%
24 | CC1CCN(c2nc3ccccc3nc2C(C#N)S(=O)(=O)c2ccccc2)CC1 (stereo not drawn) | -11.4%
25 | CCn1c(SC)nnc1-c1sc2cc(Cl)ccc2c1Cl | 2.34%
26 | CCCCOC(=O)Nc1ccc(C(=O)OCCC)cc1 | 6.71%
27 | Cc1ccc(C)c(Cn2c(CN(C)Cc3ccccc3)nc3c2c(=O)n(C)c(=O)n3C)c1 | -10%
28 | CCn1cc(C(=O)O)c(=O)c2cc(OC)ccc21 | 19.6%
29 | COC(=O)c1c(NC(=O)Cc2cccs2)sc2c1CCCC2 | 2.67%
30 | CCCc1cc(C(=O)Nc2cccc(Cl)c2)no1 | 12.5%
31 | O=C1c2ccccc2C(O)(Cc2ccccc2)N1C1CCCCC1 (stereo not drawn) | -0.01%
32 | CC1CCC(C(C)C)C(OC(=O)COC(=O)c2ccc(=O)[nH]c2)C1 (stereo not drawn) | 1.53%
33 | O=C(Nc1ccccc1N1CCCCC1)c1cccs1 | 1.03%
34 | Cc1ccc(O)c(C(=O)CC(=O)c2cccc(F)c2)c1 | 11.9%
35 | c1csc(-c2nc3nc4ccccc4nc3n2Cc2ccc3c(c2)OCO3)c1 | -7.29%
36 | Cc1ccc(-c2csc3ncnc(Sc4nnc(CN5CCCCCC5=O)o4)c23)cc1 | 5.4%
37 | Cc1ccc(-c2nnc3sc(CCc4ccccc4)nn23)cc1 | 9.95%
38 | N#Cc1nc(Cc2cccc3ccccc23)oc1NCCCn1ccnc1 | 2.47%
39 | O=C(C1CC1)N1CCc2cc(S(=O)(=O)NCCC3=CCCCC3)ccc21 | 9.41%
40 | COc1ccc(OC)c(S(=O)(=O)N2CCN(c3c(C)cccc3C)CC2)c1 | -10%

Row | Compound | growth inhibition
41 | O=C(Nc1ccc(Cl)cc1)N(Cc1cccs1)Cc1cccs1 | -8.41%
42 | COc1ccccc1-c1cc(C(=O)NCc2ccc(F)cc2)no1 | -0.01%
43 | CCc1nc(N2CCCCC2)c2oc3ccccc3c2n1 | -1.03%
44 | CSCCOC(=O)C1=C(C)NC(=O)CC1c1ccccc1Cl (stereo not drawn) | 3.74%
45 | Cc1cccc(C)c1NC(=O)C(c1cccs1)N(Cc1ccco1)C(=O)Cn1nnc2ccccc21 (stereo not drawn) | -8.04%
46 | O=C(OC1CCc2ccccc2C1=O)c1ccccc1O (stereo not drawn) | 9.44%
47 | O=C(Nc1ccc(N2CCN(C(=O)c3ccco3)CC2)c(Cl)c1)c1c(F)c(F)c(F)c(F)c1F | -3.01%
48 | CC1CCCCC1n1c(=S)[nH]c2ccccc2c1=O (stereo not drawn) | -0.57%
49 | O=C(Nc1nnc(-c2ccccc2)o1)c1nc2ccccc2s1 | -11.8%
50 | O/N=C(\c1ccc(Cl)cc1)c1cc2ccccc2o1 | 8.62%
51 | Cc1ccc(NC(=O)N2CCC(c3nc4c(nnn4Cc4cccc(Cl)c4)c(=O)[nH]3)CC2)cc1 | -0.39%
52 | COc1ccc(CNC(=O)c2cc(-c3ccccc3OC)on2)cc1 | 10.6%
53 | CCOC(=O)N1CCN(c2nc(N(c3ccccc3)c3ccccc3)nc(-n3ccnc3)n2)CC1 | -3.06%
54 | CCCCOc1ccc(S(=O)(=O)N2CCCCCC2)cc1 | 6.59%
55 | N=c1n(CCN2CCOCC2)c2ccccc2n1CC(=O)c1ccc(Cl)c(Cl)c1 | -3.82%
56 | C=C(C)COc1ccc(-c2n[nH]c(C)c2Oc2ccccc2OC)c(O)c1 | 0.02%
57 | Cc1ccc(Cl)cc1N1CCN(C(=O)c2ccc(NS(=O)(=O)c3c(C)noc3C)cc2)CC1 | -7.75%
58 | COc1ccc(C2CC(c3ccccc3)n3nc(NC(=O)c4cccs4)nc3N2)cc1 (stereo not drawn) | 3.83%
